Measured values: PMC5035717 (Cell, 2016)
Substitutions are numbered along the chain they refer to. Entries after “also recorded” stand apart in the source; their conditions may differ. Like-named read-outs stand apart in the source and are kept apart here.

Columns and labels:
[1] = target: T1, XSmoCRD (Xenopus laevis, UniProt Q98SW5); assay: Fluorescence polarization binding of BODIPY probes to purified XSmoCRD; settings: XSmoCRD (amino acids 35–154), probe 5 nM
T1 sequence (Q98SW5 35-154): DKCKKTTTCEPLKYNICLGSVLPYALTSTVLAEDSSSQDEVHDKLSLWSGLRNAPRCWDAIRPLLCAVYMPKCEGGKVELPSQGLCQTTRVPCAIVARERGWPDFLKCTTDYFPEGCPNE
Procedure, shortened: (§1)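 Xenopus Smo CRD (aa 35–154) or ectodomain (aa 35–189; wild type or G84S) expressed in E. coli as thioredoxin-His6 fusions. Purified by Ni-NTA, glutathione redox refolding and size exclusion. Increasing protein amounts mixed with BODIPY FL probes (5 nM) in 20 mM HEPES pH 7.5, 100 mM NaCl, 1 h at room temperature. FP converted to anisotropy; triplicate; Kd from curve fitting.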

[2] = target: T2, XSmo ectodomain (Xenopus laevis, UniProt Q98SW5); assay: Fluorescence polarization binding of BODIPY probes to purified XSmo ectodomain; settings: XSmo ectodomain (amino acids 35–189), probe 5 nM
T2 sequence (Q98SW5 35-189): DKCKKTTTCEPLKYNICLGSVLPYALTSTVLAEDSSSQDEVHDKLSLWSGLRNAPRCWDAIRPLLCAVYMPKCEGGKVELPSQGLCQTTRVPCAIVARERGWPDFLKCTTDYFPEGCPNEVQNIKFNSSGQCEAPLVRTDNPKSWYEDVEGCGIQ
Procedure, shortened: as §1

[3] = target: mSmo (Mus musculus, UniProt P56726); assay: Ciliary localization of mSmo in rescued Smo-null cells; format: cell-based; settings: with or without sterol depletion
Procedure, shortened: (§2)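 Smo-null cells rescued with the mSmo construct, grown on glass coverslips. Confluent cultures starved overnight in DMEM, then sterol-depleted with 1.5% MCD in DMEM for 30 min. Later incubations with agents in DMEM plus 40 μM pravastatin. Immunofluorescence used anti-acetylated tubulin as cilia marker; ciliary Smo intensity quantified by automated image analysis, at least 300 cilia per condition.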

[4] = tested on: mSmoΔCRD; format: cell-based, mouse; settings: irrespective of sterol depletion
[5] = target: wild-type mSmo (Mus musculus, UniProt P56726); format: cell-based; settings: for Effect on Hh pathway activity (Gli1 mRNA): mSmo, irrespective of sterol depletion; for Activation of Hh signaling (in words): wild-type mSmo, sterols delivered as MCD complexes
[6] = tested on: mSmoΔCRD; assay: Ciliary localization of mSmoΔCRD in rescued Smo-null cells; format: cell-based, mouse; settings: with or without sterol depletion
Procedure, shortened: as §2

[7] = target: T3, XSmoG84S ectodomain (Xenopus laevis, UniProt Q98SW5, G84S); settings: read-out: IC50, competition of BODIPY-cyclopamine binding
T3 sequence (Q98SW5 35-189 G84S): T2 sequence (Q98SW5 35-189) with G50S
Procedure, shortened: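 Purified E. coli-expressed Xenopus Smo G84S ectodomain incubated with BODIPY-cyclopamine (5 nM) and varying concentrations of unlabeled competitor for 1 h at room temperature. Fluorescence polarization read on a plate reader and converted to anisotropy. Measured in triplicate; IC50 obtained by fitting competition curves.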

[8] = target: T2, XSmo ectodomain; format: binding
[9] = target: T2, XSmo ectodomain; assay: Circular dichroism; format: binding; settings: small molecule 25 μM; CD signal at 225 nm; protein alone Tm=62.1°C
[10] = target: mSmoG115F (Mus musculus, UniProt P56726, G115F); assay: Hh pathway activity by qPCR for Gli1 in Smo-null cells rescued with mSmoG115F; format: cell-based
[11] = tested on: Hh signaling in NIH-3T3 cells; assay: Synergy with Shh in activating Hh signaling in NIH-3T3 cells; format: cell-based, mouse
[12] = target: mSmoG115S/E164L (Mus musculus, UniProt P56726, E164L/G115S); format: cell-based
[13] = tested on: endogenous Smo in NIH-3T3 cells; assay: Ciliary recruitment of endogenous Smo in sterol-depleted NIH-3T3 cells; format: cell-based; settings: for Rescue of Smo recruitment to cilia in response to Shh: sterols added back as MCD complexes (100 μM); for Recruitment of endogenous Smo to cilia: agent alone
Procedure, shortened: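 Confluent NIH-3T3 cells starved overnight in DMEM, then sterol-depleted with 1.5% MCD for 30 min. Kept in DMEM with 40 μM pravastatin throughout. Sterols added back 1 h as MCD complexes, then overnight with agents or Shh (conditioned medium from 293T cells expressing human Shh aa 1–197). Stained with anti-acetylated tubulin (1:5000) and anti-mSmo (1 μg/mL final); ciliary Smo intensity quantified automatically.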

[14] = target: mSmoG115S (Mus musculus, UniProt P56726, G115S); assay: Hh pathway activity by qPCR for Gli1 in Smo-null cells rescued with mSmoG115S; format: cell-based
[15] = target: mSmoD99A (Mus musculus, UniProt P56726, D99A); assay: Hh pathway activity by qPCR for Gli1 in Smo-null cells rescued with mSmoD99A; format: cell-based
[16] = target: mSmoE164L (Mus musculus, UniProt P56726, E164L); assay: Hh pathway activity by qPCR for Gli1 in Smo-null cells rescued with mSmoE164L; format: cell-based
[17] = target: mSmoD477G/E522K (Mus musculus, UniProt P56726, D477G/E522K); assay: BODIPY-cyclopamine binding to mCherry-tagged mSmoD477G/E522K in 293T cells; settings: 50 nM
Procedure, shortened: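 mCherry-tagged mutant mSmo transiently expressed in 293T cells. Cells washed into serum-free OptiMEM, then incubated 1 h with BODIPY-cyclopamine, with or without SANT1 competitor (10 μM). Fixed in 3.6% formaldehyde/PBS for 30 min at room temperature and washed with TBST. BODIPY and mCherry signals imaged by epifluorescence microscopy.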

[18] = target: T3, XSmoG84S ectodomain; format: binding
Procedure, shortened: as §1

With “BODIPY-22-azacholesterol [BODIPY-22-NHC]” the Kd [1] was 1.36 µM and the Kd [2] was 1.4 µM.
Cc1nn(-c2ccccc2)c(C)c1/C=N/N1CCN(Cc2ccccc2)CC1 [SANT1] was tested, and the “Ciliary localization of mSmo” value [3] was “reduced”, the “Effect on Hh pathway activity (Gli1 mRNA)” value (“Effect” for short) [4] was “inhibited” and the “Effect” value [5] was “inhibited”. The “Ciliary localization of mSmoΔCRD” value [6] was “reduced”.
For CCCCC[C@@](C)(O)[C@H]1CC[C@H]2[C@@H]3CC=C4C[C@@H](O)CC[C@]4(C)[C@H]3CC[C@@]21C [20(R)-OHC-Pent], the IC50 [7] was 5.5 µM.
For CC(C)CCC[C@@H](C)[C@H]1CC[C@H]2[C@@H]3CC[C@H]4C[C@@H](O)CC[C@]4(C)[C@H]3CC[C@]12C [cholestanol], the “Binding to XSmo ectodomain (in words)” value ([8]; competition of BODIPY-cyclopamine) was “inactive; also recorded: does not bind”, the “Activation of Hh signaling (in words)” value [5] was “inactive” and the “Melting temperature (Tm) of XSmo ectodomain” value (“Melting temperature (Tm)” for short) [9] was 62.9 °C.
In the case of CC(C)CCC[C@@H](C)[C@H]1CC[C@H]2[C@@H]3CC=C4C[C@@H](O)CC[C@]4(C)[C@H]3CC[C@]12C [cholesterol], the “Activation of Hh signaling (in words)” value [10] is reported as “responds”, the IC50 [8] is reported as 2.4 µM and the “Synergy with Shh” value ([5]; Smo-null cells rescued with wild type mSmo, sterols 5 μM as MCD complexes) is reported as “synergizes”. For the same compound, the “Rescue of mSmo activation by Shh after sterol depletion” value ([5]; add-back 100 μM MCD complex) was “rescues”, the “Activation of Hh signaling (in words)” value [5] was “activate” and the “Activation of Hh signaling (in words)” value ([5]; listed as Cholesterol) was “activates Hh signaling”. For the same compound, the “Synergy with Shh” value [11] was “synergizes”, the “Activation of Hh signaling (in words)” value [12] was “activate” and the “Rescue of Smo recruitment to cilia in response to Shh” value (shortened to “Rescue of Smo recruitment to cilia”) [13] was “rescued”. For the same compound, the “Melting temperature (Tm)” value [9] was 65.3 °C, the “Activation of Hh signaling (in words)” value [14] was “activate” and the “Activation of Hh signaling (in words)” value [15] was “defective”.
In the case of CC(C)CCC[C@](C)(O)[C@H]1CC[C@H]2[C@@H]3CC=C4C[C@@H](O)CC[C@]4(C)[C@H]3CC[C@@]21C [20(S)-OHC, 20(S)-hydroxycholesterol], the IC50 [8] is reported as 1.8 µM and the “Melting temperature (Tm)” value [9] is reported as 66.5 °C.
With “BODIPY-20(S)-hydroxycholesterol [BODIPY-20(S)-OHC]” the Kd [1] was 0.225 µM and the Kd [2] was 0.138 µM.
In the case of CC(C)CCC[C@@](C)(O)[C@H]1CC[C@H]2[C@@H]3CC=C4C[C@@H](O)CC[C@]4(C)[C@H]3CC[C@@]21C [20(R)-OHC], the “Activation of Hh signaling (in words)” value [14] is reported as “strongly activated”.
For CNC1CCC(N(Cc2cccc(-c3ccncc3)c2)C(=O)c2sc3ccccc3c2Cl)CC1 (stereo not shown) [SAG], the “Ciliary localization of mSmo” value [3] was “accumulate in cilia”, the “Effect” value [4] was “activated” and the “Effect” value [5] was “activated”. The “Recruitment of endogenous Smo to cilia” value [13] was “strongly recruit”, the “Ciliary localization of mSmoΔCRD” value [6] was “accumulate in cilia” and the “Activation of Hh signaling (in words)” value [15] was “robust activation”.
With C[C@H](CCCC(C)(C)F)[C@H]1CC[C@H]2[C@@H]3CC=C4C[C@@H](O)CC[C@]4(C)[C@H]3CC[C@]12C [25F-cholesterol, 25-fluorocholesterol] the “Rescue of Smo recruitment to cilia” value [13] was “rescued”.
With CCCCCC(C)(O)[C@H]1CC[C@H]2[C@@H]3CC=C4C[C@@H](O)CC[C@]4(C)[C@H]3CC[C@]12C (stereo partly drawn) [20(S)-OHC-Pent] the “Activation of Hh signaling (in words)” value [10] was “does not activate”, the “Synergy with Shh” value [11] was “does not synergize” and the “Activation of Hh signaling (in words)” value [12] was “do not respond”. For the same compound, the “Activation of Hh signaling (in words)” value [14] was “reduced”, the IC50 [7] was 44 µM and the “Activation of Hh signaling (in words)” value [15] was “do not respond”. The “Activation of Hh signaling (in words)” value [16] was “significantly decreases activation”.
With C[C@H](CCCC(F)(C(F)(F)F)C(F)(F)F)[C@H]1CC[C@H]2[C@@H]3CC=C4C[C@@H](O)CC[C@]4(C)[C@H]3CC[C@]12C [F7-cholesterol] the “Rescue of Smo recruitment to cilia” value [13] was “rescued”.
For CC1=C2C[C@H]3[C@@H](CC=C4C[C@@H](O)CC[C@@]43C)[C@@H]2CC[C@]12O[C@@H]1C[C@H](C)CN[C@H]1[C@H]2C [cyclopamine], the IC50 [8] was 4.5 µM and the “Melting temperature (Tm)” value [9] was 66.6 °C.
In the case of CC1=C2CC3C(CC=C4C[C@@H](O)CCC43C)C2CCC12O[C@@H]1CC(C)CN(CCNC(=O)CCCCCNC(=O)CCC3=[N+]4C(=Cc5c(C)cc(C)n5[B-]4(F)F)C=C3)C1C2C (stereo partly shown) [BODIPY-cyclopamine], the “Binding to mSmoD477G/E522K in cells (fluorescence microscopy)” value [17] is reported as “does not bind”, the Kd [18] is reported as 0.621 µM and the Kd [1] is reported as 0.389 µM. The Kd [2] was 0.434 µM.
CC(C)CCC[C@@H](C)[C@H]1CC[C@H]2[C@@H]3C(O)C=C4C[C@@H](O)CC[C@]4(C)[C@H]3CC[C@]12C (stereo partly shown) [7-hydroxycholesterol] was tested, and the “Recruitment of endogenous Smo to cilia” value [13] was “inactive”.
